Variants at the floor of the assay were thinned out.
B1: tRNA (parent)
chain: GUUCCGUUGGCGUAAUGGUAACGCGUCUCCCUCCUAAGGAGAAGACUGCGGGUUCGAGUCCCGUACGGAACG

Variants of: B1
Test: yeast fitness relative to wild type (ratio to wild type); higher = fitter; tRNA-Arg(CCU), competitive growth, 37 C, YPD
Method in brief: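 Variants of the tRNA-Arg(CCU) gene, chemically synthesised with a 3% per-site mutation rate at 69 sites, were placed at the native genomic locus in Saccharomyces cerevisiae. The pooled strains were competed in YPD at 37°C for 24 hours in six parallel replicates. Gene amplicons from the start population and from each end population were read by 100-nucleotide paired-end sequencing. Darwinian fitness relative to wild type came from changes in genotype frequencies; genotypes needed ≥ 100 starting reads, and estimates < 0.5 were set to 0.5.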

Row | Variant | yeast fitness
1 | GUUCCGUUCGCGUAAUGGUAACGCGUCUCCCUCCUAAGCAGAAGACUGCGGGUUGGAGUCCGGUCCGGAACG [G9C G39C C55G C62G A65C] | ≤ 0.5
2 | GUUCCGUUCGCCUAAUGGUAACGCGUCUCCAUCCUAAGGUGAAGACUGCGGGUUCGAGUCCCGUACAGAACG [G9C G12C C31A A40U G67A] | 0.557
3 | GUUCCGUUCGCGUAAUGGUAACGCGUCUCCCUCCUAAGGAGAAGACUGCGCGUUCGAGUCCGGUACGGAACG [G9C G51C C62G] | ≤ 0.5
4 | GUUCCGUUCGCGUAAUGGUAACGCGUCUCCCUCCUAAGGAAAAGACUGCGGGUUUGAGACCCGUACGGAUCG [G9C G41A C55U U59A A70U] | ≤ 0.5
5 | GUUCCGUUCGCGUAAUGGUAACGCGUCUCCCUCCUAAGGAGAAGACUGCGCGUUCGAAUCCCGUACGGAACG [G9C G51C G58A] | ≤ 0.5
6 | GUUCCGUUCGCGUAAUGGUAACACGUCUCCCUGCUAAGGAGAAGACUGCGGGUUCGAGUCCCGUACGGAACG [G9C G23A C33G] | ≤ 0.5
7 | GUUCCGUUCGCCUAAUGGUAACGCGUCUCCCUCCUAAGGAGAAGACGGCGGGUUCGAGUCCCGUACCGAACG [G9C G12C U47G G67C] | 0.607
8 | GUUCCGUUCGCGUAAUGGUAACACGUCUCCCUCCUAAGGCGAAGACUGCGGGUUGGAGUCCCGUACGGAACG [G9C G23A A40C C55G] | 0.549
9 | GUUCCGUUCGCGUAAUGCUAACGCGUCUCCCUCCUAAGGAGAAGACUGGGGGUUCGAGUCCCGUUCGGAACG [G9C G18C C49G A65U] | 0.553
10 | GUUCCGUUCGCGUAAUCCUAACGCGUCUCCCUCCUAAGGAGAAGACUGCGGGUUCGAGUCCUGUACGGGACG [G9C G17C G18C C62U A69G] | 0.629
11 | GUUCCGUUCGCGUAAUAGCAACACGUCUCCCUCCUAAGGAGAAGACUGUGGGUUUGAGUCCCGUACGGAACG [G9C G17A U19C G23A C49U C55U] | ≤ 0.5
12 | GUUCCGUUCGCGUAAUGAUAAGGCGUCUUCCGCCUAAGGAGAAGACUGCGGGUUCGUGUCCCGUACGGAACG [G9C G18A C22G C29U U32G A57U] | ≤ 0.5
13 | GUUCCGUUCGCGUAAUGGUAACGCGUCUCCCUCCUAAGGAAAAGACUGCGGGUUCGAGUGCCGUGCGGAACG [G9C G41A C60G A65G] | ≤ 0.5
14 | GUUCCGUUCGCGUAAUAGCAACACGUCUCCCUCCUAAGGAGGAGACUGUGGGUUUGAGUCCCGUACGGAACG [G9C G17A U19C G23A A42G C49U C55U] | ≤ 0.5
15 | GUUCCGUUCGCGUAAUGGUAACACGUCUCCCUCUUAAGGAGAAGACUGCGGGUUCGAGUCCCGUACGGAACG [G9C G23A C34U] | 0.655
16 | GUUCCGUUCGCGUAAUGGUAACGCGUCUCCCUCCUAAGAAGAAGACUGCGGGUUCGAGUCCCGUACGCCACG [G9C G39A G68C A69C] | ≤ 0.5
17 | GUUCCGUUCGCGUAAUGGUAACGCGUCUCCCUCCUAAGGAGAACACUGCGGGUUCGAGUCCCGUAUGGAACG [G9C G44C C66U] | 0.568
18 | GUUCCGUUCGCGUAAUGGUAACGCGUCUCCCUCCUAAGGAGAAAACUGCGGGUUCGAGUCCCGUACGGAACG [G9C G44A] | 0.673
19 | GUUCCGUUCGCGUAAUGGUAACGCGUCUCCCUCCUAAGCAGAAGACUGCGGGUUCGAGUCUCGUACGGAACG [G9C G39C C61U] | 0.544

Row | Variant | yeast fitness
20 | GUUCCGUUCGCGUAAUGGUAACGCGUCUCCCUCCUAAGGAGAAGACUGCCGGUUCGAGUUCAGUACGGAACG [G9C G50C C60U C62A] | ≤ 0.5
21 | GUUCCGUUCGCGUAAUGCUAACGCGUCUCCCUCCUAAGGAGAAGACUGCGGGUUCGAGUCCCGUACGGAACG [G9C G18C] | 0.525
22 | GUUCCGUUCGCAUAAUGGUAACGCGUCUCCCUCCUAAGGAGAAGACUGCGGGUUCGAGUCGCGUACGGAACG [G9C G12A C61G] | ≤ 0.5
23 | GUUCCGUUCGCAUAAUGGUAACGCGUCUCCCUCCUAAGGAGAAGACUGCGGGUUCGAGUCCGGUACAGAACG [G9C G12A C62G G67A] | 0.618
24 | GUUCCGUUCGCGUAAUGCUAACGCGUCUCCCUCCUAAGGAGAAGACUGGGGGUUCGAGUCCCGUACGGAACG [G9C G18C C49G] | ≤ 0.5
25 | GUUCCGUUCGCGUAAUGCUAACGCGUCUCCCGCCUAAGGACAAGAUUGCGGGUUCGAGUCCCGUACGGAACG [G9C G18C U32G G41C C46U] | ≤ 0.5
26 | GUUCCGUUCGCGUAAUAGCAACACGUCUCCCUCCUAAGGAGAAGACUGCGGGUUCGAGUCCCGUACUGAACG [G9C G17A U19C G23A G67U] | ≤ 0.5
27 | GUUCCGUUCGCGUAAUAGUAACGCGUCUCCCUCCUAAGGAGAAGACUGCGGGUUCGAGUCCCGCACGGAACG [G9C G17A U64C] | ≤ 0.5
28 | GUUCCGUUCGCGUAAUGGUAACGCGUCUCCCUCCUAAGCAGAAGACUGCGGGUUCGAGUCCCGUACGGUACG [G9C G39C A69U] | ≤ 0.5
29 | GUUCCGUUCGCGUAAUGGUAACGCGUCUCCCUCCUAAGGAGAAGACUGCGCAUUCGAGUACCGUACGGAUCG [G9C G51C G52A C60A A70U] | ≤ 0.5
30 | GUUCCGUUCGCGUAAUGGUAACGCGUCUCCCUCCUAAGCAGAAGACUGCGGGUUCGAGUCCCGUACGGAACG [G9C G39C] | 0.64
31 | GUUCCGUUCGCGUAAUGGUAACGCGUCUCCCUCCUAAGCAGAAGACUGCGGGUUCGAGUCCCGUACUGAACG [G9C G39C G67U] | ≤ 0.5
32 | GUUCCGUUCGCGUAAUGGUAACCCGUCUCCCUCCUAAGGAGAAGACUGCGGGUUCGCGUCCCGUACGGAACG [G9C G23C A57C] | ≤ 0.5
33 | GUUCCGUUCGCGUAAUGGUAACGCGUCUCCCUCCUAAAGAGAAGACUGCGGGUUCGCGUCCCGUACGGAACG [G9C G38A A57C] | ≤ 0.5
34 | GUUCCGUUCGCGUAAUGGUAACACGUCUCCCUCCUAAGGCGAAGCCUGCGGGUUCGAGUCCCGUACGGAACG [G9C G23A A40C A45C] | ≤ 0.5
35 | GUUCCGUUCGCGUAAUGGUAACACGUCUCCCUCUUAAGGAGAAGACUGCGGGUUCGAGUCCCGUAGGGAACG [G9C G23A C34U C66G] | ≤ 0.5
36 | GUUCCGUUCGCGUAAUGGUAACCCGUCUCGCUCCUAAGGAGAAAACUGCGGGUUCGACUCCCAUACGGAGCG [G9C G23C C30G G44A G58C G63A A70G] | ≤ 0.5
37 | GUUCCGUUCGCGUAAUGGUAACACGUCUCCCUCCUAAGGCGAAGACUGCGGGUUGGAGUCCCGUGCGGAACG [G9C G23A A40C C55G A65G] | ≤ 0.5
38 | GUUCCGUUCGCGUAAUGGUAACGCGUCUCCCUCCUAAGGACAAGUCUGCAGGUUCGAGUCCCGUACCGAACG [G9C G41C A45U G50A G67C] | 0.616

— the RNAGym collection of RNA variant scans (doi:10.1126/science.aae0568)
